For twelve molecules, IC50 and inhibition results are on record in ChEMBL document CHEMBL4371094, “Secondary Metabolites from the Fungus Dictyosporium sp. and Their MALT1 Inhibitory Activities” (J Nat Prod, 2019).

Structures are written as SMILES. Active and inactive are the calls of the source. The rule behind the calls is not given here.

The first experiment has as its target T1, Mucosa-associated lymphoid tissue lymphoma translocation protein 1 (Homo sapiens, UniProt Q9UDY8).
T1 sequence (Q9UDY8 whole entry): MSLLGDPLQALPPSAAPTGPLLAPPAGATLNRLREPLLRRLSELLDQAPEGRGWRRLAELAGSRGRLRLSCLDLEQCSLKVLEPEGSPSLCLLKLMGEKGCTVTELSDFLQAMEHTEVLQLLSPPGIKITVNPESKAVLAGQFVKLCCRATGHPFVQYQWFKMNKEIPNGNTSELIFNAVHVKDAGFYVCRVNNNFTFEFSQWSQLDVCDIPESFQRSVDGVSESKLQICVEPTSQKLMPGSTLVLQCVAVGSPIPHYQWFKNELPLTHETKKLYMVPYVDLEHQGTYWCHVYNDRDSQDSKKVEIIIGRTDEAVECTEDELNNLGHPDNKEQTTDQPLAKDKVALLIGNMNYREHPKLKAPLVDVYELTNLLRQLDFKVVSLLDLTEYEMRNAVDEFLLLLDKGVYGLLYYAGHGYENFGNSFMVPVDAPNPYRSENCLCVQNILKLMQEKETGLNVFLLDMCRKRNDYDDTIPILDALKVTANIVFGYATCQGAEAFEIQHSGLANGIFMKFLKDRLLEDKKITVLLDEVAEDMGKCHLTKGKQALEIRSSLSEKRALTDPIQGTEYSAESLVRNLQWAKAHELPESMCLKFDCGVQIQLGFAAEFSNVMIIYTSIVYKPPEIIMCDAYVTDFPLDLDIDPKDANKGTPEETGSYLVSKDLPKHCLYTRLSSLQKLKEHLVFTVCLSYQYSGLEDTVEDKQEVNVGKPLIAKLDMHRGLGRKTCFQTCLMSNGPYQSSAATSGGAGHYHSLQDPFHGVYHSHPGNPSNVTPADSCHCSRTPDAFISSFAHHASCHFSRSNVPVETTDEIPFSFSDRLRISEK
Kind of experiment: Inhibition of full-length human GST-tagged MALT1 isoform A (824 residues) expressed in Escherichia coli using Ac-LRSR-MCA as substrate after 1 hr by fluorescence assay. The method in brief: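 Recombinant MALT1-GST, 25 nM final, in buffer of 50 mM Tris HCl pH 7.5, 0.05% CHAPS, 1 mM DTT, 0.1 mM EGTA, 0.8 M sodium citrate. Started by adding 150 μM Ac-LRSR-MCA with compound (0−250 μM). 37 °C for 1 h, quenched with equal volume 0.2% SDS, AMC fluorescence read at ex 342/em 441 nm in quadruplicate. Prequenched background subtracted, normalized to vehicle control.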
`CC(C)[C@H](NC(=O)OCc1ccccc1)C(=O)N[C@@H](CCCNC(=N)N)C(=O)N1CCC[C@H]1C(=O)N[C@@H](CCCNC(=N)N)C(=O)CF`: the IC50 (commonly the concentration at which inhibition is half-maximal) was 0.016 µM.
As for `COC(=O)C1=CC=COc2oc3cc(C)cc(O)c3c(=O)c21`, the IC50 came to 50.9 µM.
`COC(=O)C1=CC(C)=COc2oc3cccc(O)c3c(=O)c21` came in with an IC50 of 32.1 µM.

The next experiment addresses T2, Mucosa-associated lymphoid tissue lymphoma translocation protein 1 (Homo sapiens) (UniProt Q9UDY8).
T2 sequence (whole entry): T1 sequence (Q9UDY8 whole entry)
Kind of experiment: Inhibition of full-length human GST-tagged MALT1 isoform A (824 residues) expressed in Escherichia coli at 100 uM using Ac-LRSR-MCA as substrate after 1 hr by fluorescence assay.
Consider `CCc1c(OC)cc2c(c1O)C(=O)CC[C@@]21C[C@@H](O)C(=O)O1`, for which the inhibition entry was “inactive”.
On the same count and under the same terms, the result for `CCc1c(OC)cc2c(c1O)C(=O)CC[C@@H]2O` reads “inactive”; that for `COC(=O)c1cc(O)cc2oc3cc(C)cc(O)c3c(=O)c12`, “inactive”.
For the molecule `Cc1cc([C@@H]2C[C@H](O)C(=O)O2)c2c(=O)c3c(O)cccc3oc2c1`, the inhibition entry is “inactive”.
As to `COc1c(C)cc(O)c2c1[C@H](O)[C@]1(C(=O)C(CC=C(C)C)=CC[C@H]1O)C2=O`, the inhibition result was “inactive”.
`COC(=O)c1cc(C)c(O)c2oc3cccc(O)c3c(=O)c12`: the inhibition entry was “inactive”.
On the same count and under the same terms, the result for `COc1cc2c(c(O)c1[C@H](C)O)C(=O)CC[C@@H]2O` reads “inactive”.
Still for that read-out and setting: the result for `COC(=O)c1cccc2oc3cc(C)cc(O)c3c(=O)c12` reads “inactive”; that for `Cc1cc(CO)c2c(=O)c3c(O)cccc3oc2c1`, “inactive”.

A further experiment concerns the target T2, Mucosa-associated lymphoid tissue lymphoma translocation protein 1 (Homo sapiens). Kind of experiment: Inhibition of full-length human GST-tagged MALT1 isoform A (824 residues) expressed in Escherichia coli at >100 uM in presence of AMC after 1 hr by fluorescence assay.
In the case of `COC(=O)C1=CC=COc2oc3cc(C)cc(O)c3c(=O)c21`, the inhibition entry is “Active”.
`COC(=O)C1=CC(C)=COc2oc3cccc(O)c3c(=O)c21`: the inhibition entry was “Active”.
